Values after ≈ are worked out from the molar mass of the structure shown. Active and inactive are the calls of the source. The rule behind the calls is not given here.
Legend:
[1] = Inhibition of Mycobacterium tuberculosis DNA gyrase GyrB/GyrA A83S mutant
Summary of the method: (§1)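 Enzyme unit: protein needed for 50% supercoiling of 0.4 μg relaxed pBR322 DNA in 1 h at 37°C. Wild-type and mutant enzymes assayed in parallel on the same day under identical conditions. Repeated two to four times; representative values reported.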

[2] = Inhibition of Mycobacterium tuberculosis DNA gyrase GyrB/GyrA A83S, S84A and I85V mutant; summary of the method: as §1
[3] = Inhibition of Mycobacterium tuberculosis DNA gyrase GyrB/GyrA A83S, S84A, I85V, F96W and P101M mutant; summary of the method: as §1
[4] = Inhibition of Mycobacterium tuberculosis DNA gyrase GyrB/GyrA M74I mutant; summary of the method: as §1
[5] = Inhibition of Mycobacterium tuberculosis DNA gyrase GyrB/GyrA M74I and A83S mutant; summary of the method: as §1
[6] = Inhibition of Mycobacterium tuberculosis DNA gyrase GyrB/GyrA S69V, A71G, E72D, T73V, M74I, N76K, A83S, S84A, I85V, F96W and P101M mutant; summary of the method: as §1
[7] = Inhibition of Mycobacterium tuberculosis DNA gyrase GyrA/GyrB R447K mutant gene; summary of the method: as §1
[8] = Inhibition of Mycobacterium tuberculosis DNA gyrase GyrA A83S mutant/GyrB R447K mutant gene; summary of the method: as §1
[9] = Inhibition of Mycobacterium tuberculosis DNA gyrase GyrA M74I and A83S mutant/GyrB R447K mutant gene; summary of the method: as §1
[10] = Inhibition of Mycobacterium tuberculosis DNA gyrase GyrA/GyrB N464S mutant gene; summary of the method: as §1
[11] = tested on: Mycobacterium tuberculosis
[12] = tested on: Mycobacterium tuberculosis; remark: listed apart in the source
[13] = tested on: Mycobacterium tuberculosis; remark: listed apart in the source
[14] = tested on: Mycobacterium tuberculosis; remark: listed apart in the source
[15] = tested on: Mycobacterium tuberculosis; remark: listed apart in the source
[16] = tested on: Mycobacterium tuberculosis; remark: listed apart in the source
[17] = tested on: Mycobacterium tuberculosis; remark: listed apart in the source
[18] = tested on: Mycobacterium tuberculosis; remark: listed apart in the source
[19] = tested on: Mycobacterium tuberculosis; remark: listed apart in the source
[20] = tested on: Mycobacterium tuberculosis; remark: listed apart in the source
[21] = tested on: Mycobacterium tuberculosis; assay: Antimicrobial activity against Mycobacterium tuberculosis harboring DNA gyrase GyrA QRDR; format: functional, organism-based
[22] = tested on: Mycobacterium tuberculosis; assay: Antimicrobial activity against Mycobacterium tuberculosis harboring DNA gyrase GyrB QRDR; format: functional, organism-based

CCn1cc(C(=O)O)c(=O)c2cc(F)c(N3CCNCC3)nc21 [ENOXACIN]
IC50 [1]: 16 µM | IC50 [2]: 11 µM | IC50 [3]: 16 µM | IC50 [4]: > 160 µM | IC50 [5]: 9 µM | IC50 [6]: Not Active | IC50 [7]: 23 µM | IC50 [8]: 19 µM | IC50 [9]: 16 µM

COc1c(N2C[C@@H]3CCCN[C@@H]3C2)c(F)cc2c(=O)c(C(=O)O)cn(C3CC3)c12 [MOXIFLOXACIN]
IC50 [5]: 1 µM | IC50 [6]: Not Active | IC50 [7]: 1 µM | IC50 [10]: 7 µM | IC50 [9]: 2 µM | CC25 [11]: 0.5 µM | CC25 [12]: 1 µM | CC25 [13]: 1 µM | CC25 [14]: 2.5 µM | CC25 [15]: 0.5 µM | CC25 [16]: 0.5 µM | CC25 [17]: inactive | CC25 [18]: 3.5 µM | CC25 [19]: inactive | CC25 [20]: inactive

CCn1cc(C(=O)O)c(=O)c2ccc(C)nc21 [NALIDIXIC ACID]
IC50 [1]: 950 µM | IC50 [2]: 2800 µM | IC50 [3]: 1080 µM | IC50 [4]: 3450 µM | IC50 [5]: 850 µM | IC50 [6]: Not Active | IC50 [7]: 1080 µM | IC50 [10]: 4100 µM | IC50 [8]: 850 µM | IC50 [9]: 520 µM

CC1COc2c(N3CCN(C)CC3)c(F)cc3c(=O)c(C(=O)O)cn1c23 (configuration not stated) [OFLOXACIN]
IC50 [1]: 7 µM | IC50 [2]: 8 µM | IC50 [3]: 7 µM | IC50 [4]: 25 µM | IC50 [5]: 3 µM | IC50 [6]: Not Active | IC50 [7]: 7 µM | IC50 [10]: 20 µM | IC50 [8]: 4 µM | IC50 [9]: 11 µM | IC50 [21]: 10 µg/mL (≈ 27.7 µM) | MIC50 [21]: 1 µg/mL (≈ 2.77 µM) | IC50 [22]: 10 µg/mL (≈ 27.7 µM) | MIC50 [22]: 1 µg/mL (≈ 2.77 µM) | CC25 [11]: 1.5 µM | CC25 [12]: 3 µM | CC25 [13]: 3 µM | CC25 [15]: 1.5 µM | CC25 [16]: 0.5 µM | CC25 [17]: inactive | CC25 [18]: 14 µM | CC25 [19]: inactive | CC25 [20]: inactive

From ChEMBL document CHEMBL1275433 (Antimicrob Agents Chemother, 2008)
